Measurements reported in ChEMBL document CHEMBL1157808, “Synthesis and biological evaluation of phenolic 4,5-dihydroisoxazoles and 3-hydroxy ketones as estrogen receptor alpha and beta agonists” (Bioorg Med Chem, 2010).

Tests used:
[1] = target: Estrogen receptor beta (Homo sapiens) (UniProt Q92731); assay: Agonist activity at ERbeta expressed in HEK293 cells at 10 uM after 24 hrs by luciferase reporter gene assay relative to 3,17-beta-estradiol; type: functional, cell-based
Summary of the method: (§1)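 HEK293 cells (no endogenous ER) in phenol-free DMEM with 5% delipidated FBS were transfected for 4 h with 5 ng ERα or ERβ expression vector, 75 ng pERE2TATA-LUC reporter and 20 ng pCMVβ. Cells then received 10 μM compound, 10 nM E2 or vehicle (0.1% v/v) for 24 h. Luciferase was normalized to β-galactosidase and expressed as 100% × (test − vehicle)/(E2 − vehicle). Values are means of at least three independent transfections.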

[2] = target: T1, Estrogen receptor (Homo sapiens) (UniProt P03372); assay: Agonist activity at ERalpha expressed in HEK293 cells at 10 uM after 24 hrs by luciferase reporter gene assay relative to 3,17-beta-estradiol; type: functional, cell-based; summary of the method: as §1
T1 sequence (whole entry): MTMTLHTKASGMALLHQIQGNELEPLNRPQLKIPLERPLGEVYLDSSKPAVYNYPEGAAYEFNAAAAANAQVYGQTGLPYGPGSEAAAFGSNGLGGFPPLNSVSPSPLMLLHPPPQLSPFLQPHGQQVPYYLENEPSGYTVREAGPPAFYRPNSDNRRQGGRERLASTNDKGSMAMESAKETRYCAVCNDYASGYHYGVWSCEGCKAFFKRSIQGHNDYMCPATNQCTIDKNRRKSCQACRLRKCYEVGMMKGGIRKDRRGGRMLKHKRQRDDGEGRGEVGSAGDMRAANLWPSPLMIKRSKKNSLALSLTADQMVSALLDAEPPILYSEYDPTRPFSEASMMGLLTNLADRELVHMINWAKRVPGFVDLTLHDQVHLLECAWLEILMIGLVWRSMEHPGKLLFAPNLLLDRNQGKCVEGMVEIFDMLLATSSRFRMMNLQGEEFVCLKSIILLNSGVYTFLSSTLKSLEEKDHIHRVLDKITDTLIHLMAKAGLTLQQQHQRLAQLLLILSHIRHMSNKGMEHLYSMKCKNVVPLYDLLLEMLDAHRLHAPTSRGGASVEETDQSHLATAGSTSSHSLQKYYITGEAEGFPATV

Homo sapiens = organism: Homo sapiens; assay: Selectivity ratio of relative binding affinity for human ERalpha to relative binding affinity for human ERbeta
Summary of the method: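 COS-1 cells in DMEM with 10% delipidated FBS were transfected for 24 h with human ERα or ERβ vector (pSG5-hERα/β). Cells were washed, lysed in 0.5 M NaOH at 56 °C for 15 min and counted by scintillation, with nonspecific binding subtracted.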

Estrogen receptor beta (Homo sapiens), sequence (Q92731 whole entry): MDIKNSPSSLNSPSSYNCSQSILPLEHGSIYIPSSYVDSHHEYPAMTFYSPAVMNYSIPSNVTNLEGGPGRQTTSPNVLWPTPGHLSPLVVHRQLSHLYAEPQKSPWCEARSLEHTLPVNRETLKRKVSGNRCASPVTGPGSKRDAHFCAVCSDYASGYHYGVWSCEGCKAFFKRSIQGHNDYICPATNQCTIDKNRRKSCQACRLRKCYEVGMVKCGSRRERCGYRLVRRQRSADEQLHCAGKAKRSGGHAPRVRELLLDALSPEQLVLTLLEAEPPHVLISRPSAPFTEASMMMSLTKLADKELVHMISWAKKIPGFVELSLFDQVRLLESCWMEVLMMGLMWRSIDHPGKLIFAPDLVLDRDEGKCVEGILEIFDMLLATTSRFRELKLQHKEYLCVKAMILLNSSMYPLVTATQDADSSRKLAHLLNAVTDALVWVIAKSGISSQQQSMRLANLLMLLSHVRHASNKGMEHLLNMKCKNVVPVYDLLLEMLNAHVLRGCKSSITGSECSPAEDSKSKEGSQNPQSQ

| Activity [1] | Activity [2] | Ratio (Homo sapiens) | SMILES |
| --- | --- | --- | --- |
| 107% | 55% | 0.2 | O=C(CCc1ccc(O)cc1)CC(O)Cc1ccccc1 (racemic) |
|  |  | 0.7 | O=C(CCCc1ccccc1)CC(O)c1ccccc1 (stereo in doubt; 48a) |
| 2.4% | 16% |  | O=C(CCCc1ccccc1)CC(O)Cc1ccc(O)cc1 (racemic) |
| 5.1% | 45.2% |  | O=C(CCc1ccccc1O)CC(O)Cc1ccccc1 (racemic) |
| 11.1% | 21.6% |  | O=C(CCc1ccccc1O)CC(O)Cc1ccc(F)cc1 (racemic) |
| -0.4% | 11.8% |  | CC1(c2ccccc2)CC(CCc2ccccc2O)=NO1 (single isomer, unassigned; 37a) |
| 42.4% | 105% |  | Oc1ccc(CC2CC(CCc3ccccc3)=NO2)cc1 (stereo unspecified) |
| 38.4% | 52.1% |  | CC(O)(CC(=O)CCc1ccccc1)c1ccccc1 (racemic) |
| -20% | 8.1% |  | CC1(c2ccccc2)CC(CCc2ccccc2)=NO1 (single isomer, unassigned; 36a) |
| 2.6% | 8.3% |  | Oc1cccc(CCC2=NOC(CCc3ccccc3)C2)c1 (stereo in doubt; 17a) |
| 30.5% | 39.7% |  | Oc1ccccc1CCC1=NOC(Cc2ccccc2)C1 (single isomer, unassigned) |
| 1.1% | 4% |  | O=C(CCc1ccccc1O)CC(O)CCc1ccccc1 (racemic) |
| 0.8% | 15.8% |  | Oc1ccc(CCC2=NOC(CCc3ccccc3)C2)cc1 (stereo in doubt; 18b) |
|  |  | 6 | Oc1ccc(CCC2=NOC(Cc3ccccc3)C2)cc1 (single isomer, unassigned; 3a) |
| -0.7% | 1.4% |  | Oc1ccc(CC2CC(CCCc3ccc(O)c(O)c3)=NO2)cc1 (single isomer, unassigned; 28b) |
| 2.8% | 25.3% |  | O=C(CCc1ccccc1)CC(O)c1ccccc1 (single isomer, unassigned) |
| -0.8% | -0.5% |  | O=C(CCCc1ccc(O)c(O)c1)CC(O)Cc1ccccc1 (racemic) |
| 19.8% | 75.1% |  | Oc1ccc(CCCC2=NOC(Cc3ccccc3)C2)cc1 (single isomer, unassigned) |
| -2.9% | 7.1% |  | CC1(c2ccccc2)CC(CCc2cccc(O)c2)=NO1 (single isomer, unassigned; 38b) |
| 4.4% | 5.7% |  | Oc1ccc(CCC2=NOC(Cc3ccc(F)cc3)C2)cc1 (single isomer, unassigned) |
| 17% | 97.2% |  | Oc1ccc(CC2CC(CCCc3ccccc3)=NO2)cc1 (single isomer, unassigned; 25b) |
| 8.1% | 11.2% |  | c1ccc(CCC2=NOC(c3ccccc3)C2)cc1 (single isomer, unassigned) |
| 10.6% | 13.6% |  | Oc1ccc(CCCC2=NOC(Cc3ccc(O)cc3)C2)cc1 (single isomer, unassigned) |
| 2.6% | 21.8% |  | Oc1ccccc1CCC1=NOC(CCc2ccccc2)C1 (stereo in doubt; 16b) |
| -7.3% | 10.9% |  | CC1(c2ccccc2)CC(CCc2ccccc2)=NO1 (single isomer, unassigned; 36b) |
| -2.4% | 11.1% |  | Oc1ccccc1CCC1=NOC(Cc2ccc(F)cc2)C1 (stereo unspecified) |
| 30% | 21.7% |  | CC1(c2ccccc2)CC(CCc2ccccc2O)=NO1 (single isomer, unassigned; 37b) |

| Activity [1] | Activity [2] | Ratio (Homo sapiens) | SMILES |
| --- | --- | --- | --- |
| 0.5% | 21.6% |  | CC1(c2ccccc2)CC(CCc2cccc(O)c2)=NO1 (single isomer, unassigned; 38a) |
| 15.4% | 62.8% |  | Oc1ccc(CCC2=NOC(CCc3ccccc3)C2)cc1 (single isomer, unassigned) |
| 1.3% | 38.2% |  | c1ccc(CCC2=NOC(Cc3ccccc3)C2)cc1 (single isomer, unassigned) |
| 21.2% | 28.6% |  | O=C(CCc1ccc(O)cc1)CC(O)Cc1ccc(F)cc1 (racemic) |
| 1.8% | 15.4% |  | O=C(CCCc1ccc(O)cc1)CC(O)Cc1ccc(O)cc1 (stereo in doubt; form 2) |
| 43.5% | 49.3% |  | O=C(CCCc1ccc(O)cc1)CC(O)c1cccc(O)c1 (single isomer, unassigned) |
| -0.9% | 32.9% |  | Oc1ccc(CCCC2=NOC(c3cccc(O)c3)C2)cc1 (single isomer, unassigned) |
| -1.6% | 2.8% |  | O=C(CCCc1ccc(O)cc1)CC(O)Cc1ccc(O)cc1 (stereo in doubt; 32b) |
| 18% | 39.7% |  | CC1(c2ccccc2)CC(CCc2ccc(O)cc2)=NO1 (single isomer, unassigned; 39a) |
| 4.7% | 67.1% |  | Oc1ccc(CC2CC(CCCc3ccccc3)=NO2)cc1 (single isomer, unassigned; 25a) |
| -1.3% | 2.1% |  | Oc1ccc(CCCC2=NOC(Cc3ccccc3)C2)cc1O (single isomer, unassigned; 27b) |
| 7.2% | 27.6% |  | Oc1ccc(CCCC2=NOC(c3cccc(O)c3)C2)cc1 (stereo in doubt; 47b) |
| -3.1% |  |  | c1ccc(CCCC2=NOC(c3ccccc3)C2)cc1 (stereo in doubt; 43a) |
| -0.9% | 14.4% |  | Oc1ccc(CCCC2=NOC(Cc3ccc(O)cc3)C2)cc1 (stereo in doubt; 26a) |
| -0.6% | 0.5% |  | O=C(CCCc1ccc(O)c(O)c1)CC(O)Cc1ccc(O)cc1 (racemic) |
| 1.3% | 0.3% |  | Oc1ccc(CCCC2=NOC(Cc3ccccc3)C2)cc1O (single isomer, unassigned; 27a) |
| 7.4% | 28.9% |  | Fc1ccc(CC2CC(CCc3ccccc3)=NO2)cc1 (single isomer, unassigned) |
| 108% | 87.4% |  | O=C(CCCc1ccc(O)cc1)CC(O)Cc1ccc(O)cc1 (stereo in doubt; form 1) |
| 37.4% | 18.7% |  | CC1(c2ccccc2)CC(CCc2ccc(O)cc2)=NO1 (single isomer, unassigned; 39b) |
| 3.6% | 3% |  | Oc1cccc(CCC2=NOC(CCc3ccccc3)C2)c1 (single isomer, unassigned) |
| 6.1% | 51.4% |  | O=C(CCc1ccccc1)CC(O)Cc1ccc(O)cc1 (racemic) |
| 116% | 80.3% |  | CC(O)(CC(=O)CCc1ccc(O)cc1)c1ccccc1 (racemic) |
| 5.1% | 28.1% |  | c1ccc(CCCC2=NOC(Cc3ccccc3)C2)cc1 (stereo unspecified) |
| 78.2% | 154% |  | Oc1ccc(CCCC2=NOC(Cc3ccccc3)C2)cc1 (stereo in doubt; 24a) |
| 4.2% | 4.5% |  | Oc1ccccc1CCC1=NOC(CCc2ccccc2)C1 (single isomer, unassigned) |
| -1.1% | 1.7% |  | Oc1ccc(CC2CC(CCCc3ccc(O)c(O)c3)=NO2)cc1 (single isomer, unassigned; 28a) |
| -0.4% | 43.9% |  | c1ccc(CCC2=NOC(CCc3ccccc3)C2)cc1 (stereo unspecified) |
